One may read the inhibition as the change of the read-out against control, counted positive when it falls.

The values that follow come from ChEMBL document CHEMBL4715754, “Slowing down fat digestion and absorption by an oxadiazolone inhibitor targeting selectively gastric lipolysis” (2016).

Experiment [1] concerns the target T1, Gastric triacylglycerol lipase (Canis lupus familiaris) (UniProt P80035).
T1 sequence (whole entry): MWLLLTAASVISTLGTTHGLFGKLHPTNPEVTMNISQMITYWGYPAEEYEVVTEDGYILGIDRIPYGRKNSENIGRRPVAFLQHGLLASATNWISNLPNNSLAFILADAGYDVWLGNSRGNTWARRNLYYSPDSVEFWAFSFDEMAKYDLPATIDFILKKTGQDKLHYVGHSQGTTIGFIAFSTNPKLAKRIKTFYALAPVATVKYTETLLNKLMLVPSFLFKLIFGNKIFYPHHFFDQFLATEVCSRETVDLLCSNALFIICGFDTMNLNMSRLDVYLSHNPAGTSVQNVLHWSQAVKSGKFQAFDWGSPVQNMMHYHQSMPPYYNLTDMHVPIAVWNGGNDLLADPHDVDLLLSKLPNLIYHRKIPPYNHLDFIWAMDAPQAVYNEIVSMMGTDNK
In words: Inhibition of recombinant dog gastric lipase preincubated for 30 mins at 25 degreeC.

The species entered for experiment [2] is Homo sapiens. Briefly: Inhibition of human pancreatic carboxylesterase at 20:1 molar excess compound concentration preincubated for 30 mins at 25 degreeC relative to control. Put shortly: (§1)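 hCEH (1 mg/mL in 10 mM MES pH 6.5, 150 mM NaCl) pre-incubated 30 min at 25 °C with inhibitor from DMSO stock at various molar excesses, no substrate. Residual activity by pH-stat on tributyrin emulsion at 37 °C in 1 mM Tris-HCl pH 8.0, 100 mM NaCl, 5 mM CaCl2, 1 mM NaTDC. Relative to DMSO-only control; at least triplicate.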

Experiment [3] is filed under the species Homo sapiens. Briefly: Inhibition of human pancreatic carboxylesterase preincubated for 30 mins at 25 degreeC. The essentials: as §1
The target of experiment [4] is T1, Gastric triacylglycerol lipase (Canis lupus familiaris). Briefly: Inhibition of recombinant dog gastric lipase preincubated for 1 hr at 25 degreeC relative to orlistat.
Experiment [5] shares this target. Briefly: Inhibition of recombinant dog gastric lipase assessed as residual activity at 4.1 mg/ml under gastric phase at pH 5.5 using liquid test meal measured up to 30 mins relative to control. Conditions: time min <=30. Put shortly: (§2)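 Gastric phase: 15 mL liquid or solid test meal (506 mg TAG) premixed with 734 µL of 4.1 mg/mL DMSO stock (2.94 mg, 7.262 µmol), then DGL to 17 µg/mL final, pH 5.5, 37 °C, stirred. Samples at 1, 15, 29 min; residual DGL activity by pH-stat; lipolysis level from TLC-FID of lipid extracts. DMSO-only controls; n = 3.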

The target in experiment [6] is T2, Pancreatic triacylglycerol lipase (Sus scrofa) (UniProt P00591).
T2 sequence (whole entry): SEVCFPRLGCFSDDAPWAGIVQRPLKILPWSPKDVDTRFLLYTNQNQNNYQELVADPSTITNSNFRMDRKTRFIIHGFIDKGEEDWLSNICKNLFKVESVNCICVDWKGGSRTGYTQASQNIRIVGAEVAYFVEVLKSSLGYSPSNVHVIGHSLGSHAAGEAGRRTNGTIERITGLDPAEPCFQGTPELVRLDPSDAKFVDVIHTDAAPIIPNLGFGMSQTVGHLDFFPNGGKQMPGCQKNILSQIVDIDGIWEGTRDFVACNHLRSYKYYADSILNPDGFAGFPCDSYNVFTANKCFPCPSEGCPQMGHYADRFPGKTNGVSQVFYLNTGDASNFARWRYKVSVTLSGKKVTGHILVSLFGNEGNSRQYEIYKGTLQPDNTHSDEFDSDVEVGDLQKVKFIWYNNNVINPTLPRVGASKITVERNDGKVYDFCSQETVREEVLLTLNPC
In words: Inhibition of porcine pancreatic lipase assessed as residual activity at 4.1 mg/ml under duodenal phase at pH 6.5 using liquid test meal measured after 30 to 90 mins relative to control. To be noted: time 30-90 min.

Experiment [7] addresses T1, Gastric triacylglycerol lipase (Canis lupus familiaris). Briefly: Inhibition of recombinant dog gastric lipase assessed as residual activity at 4.1 mg/ml under gastric phase at pH 5.5 using solid test meal measured up to 30 mins relative to control. Conditions: time min <=30. The essentials:
as §2

Experiment [8] has as its target T2, Pancreatic triacylglycerol lipase (Sus scrofa). Briefly: Inhibition of porcine pancreatic lipase at 4.1 mg/ml under duodenal phase at pH 6.5 using liquid test meal measured after 30 to 90 mins relative to control. To be noted: time 30-90 min.
In experiment [9] the target is T1, Gastric triacylglycerol lipase (Canis lupus familiaris). Briefly: Inhibition of recombinant dog gastric lipase at 4.1 mg/ml under gastric phase at pH 5.5 using solid test meal measured up to 30 mins relative to control. Conditions: time min <=30. Put shortly:
as §2

Experiment [10] concerns the target T2, Pancreatic triacylglycerol lipase (Sus scrofa). Briefly: Inhibition of porcine pancreatic lipase at 4.1 mg/ml under duodenal phase at pH 6.5 using solid test meal measured after 30 to 90 mins relative to control. Conditions: time 30-90 min.
Experiment [11] has as its target T1, Gastric triacylglycerol lipase (Canis lupus familiaris). Briefly: Inhibition of recombinant dog gastric lipase assessed as lipolysis level at 4.1 mg/ml under gastric phase at pH 5.5 using liquid test meal measured up to 30 mins (reference value: 22.3 +/- 1.4 %). To be noted: time min <=30. Also noted: scale not given: the % may be the effect or the level left. Put shortly:
as §2

Experiment [12] has the same target. Briefly: Inhibition of recombinant dog gastric lipase assessed as lipolysis level at 4.1 mg/ml under gastric phase at pH 5.5 using solid test meal measured up to 30 mins (reference value: 13 +/- 1.2 %). Also noted: scale not given: the % may be the effect or the level left. To be noted: time min <=30. The essentials: as §2
The target in experiment [13] is T2, Pancreatic triacylglycerol lipase (Sus scrofa). In words: Inhibition of porcine pancreatic lipase assessed as lipolysis level at 4.1 mg/ml under duodenal phase at pH 6.5 using solid test meal measured at 45 mins (reference value: 24.7 +/- 0.87 %). Also noted: scale not given: the % may be the effect or the level left.
For experiment [14] the target is unchanged. Briefly: Inhibition of porcine pancreatic lipase assessed as lipolysis level at 4.1 mg/ml under duodenal phase at pH 6.5 using liquid test meal measured at 90 mins (reference value: 63.6 +/- 2.6 %). Also noted: scale not given: the % may be the effect or the level left.
For experiment [15], the target named is T1, Gastric triacylglycerol lipase (Canis lupus familiaris). In words: Inhibition of recombinant dog gastric lipase assessed as lipolysis level at 4.9 mg/ml under gastric phase at pH 5.5 using liquid test meal measured up to 30 mins (reference value: 22.3 +/- 1.4 %). Conditions: time min <=30. Also noted: scale not given: the % may be the effect or the level left. The essentials:
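In vitro two-phase digestion at 37 °C, 1,000 rpm: 15 mL liquid or solid test meal (506 mg TAG) was premixed with 7.262 µmol inhibitor in DMSO (DMSO-only control). Gastric phase: DGL 17 µg/mL final, pH 5.5. Duodenal phase from 30 min: pancreatic extract plus bovine bile added (PPL 250 µg/mL, bile salts 4.0 mM), pH 6.25. Lipids in samples were quantified by TLC-FID; LL% is (MAG+FFA) relative to 3×initial TAG; n = 3.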

For experiment [16], the target named is T2, Pancreatic triacylglycerol lipase (Sus scrofa). To be noted: dose 4.9 mg/ml, time 30-90 min.
Experiment [17] has the same target. To be noted: dose 4.9 mg/ml, time 30-90 min. This is another data set of the same source.

For the molecule `O=c1oc(OCCOCc2ccccc2)nn1-c1cccc(Oc2ccccc2)c1`, the XI50 in [1] came out at 0.5 molar excess; in [3], 1.42 molar excess. Moreover, the inhibition was found to be 71.5% in experiment [2], 5.6% in experiment [8], 97.2% in [9] and 5.1% in experiment [10]. In addition, in experiment [4], the fold change (FC) was found to be 11.2. Moreover, the Activity came to 0% in [5]; 94.4% in experiment [6]; 2.8% in experiment [7]; 4.5% in experiment [11]; 3.1% in experiment [12]; 20.6% in experiment [13]. In addition, the Activity in experiment [14] was 55.3%.
Turning to `CCCCCCCCCCC[C@@H](C[C@@H]1OC(=O)[C@H]1CCCCCC)OC(=O)[C@@H](CC(C)C)NC=O`, in [15], the Activity worked out at 0%. The figures for the inhibition in experiment [16] and in [17] were 86.6% and 100%, respectively.
